pIC50: −log10 of the molar value.
Key:
[1] = system: Rattus norvegicus; assay: Decrease in hepatic triglyceride level in hypercholesterolemic Wistar rat at 20 mg/kg, po for 1 week with diet; assay type: functional
Method in brief: (§1)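 Adult male Wistar rats (100–120 g) were used, six per group. They received 5% cholesterol diet for 1 week, then cholesterol-rich diet plus compound at 20 mg/Kgwt, as a suspension in water, po, during week 2. Controls were saline-fed and cholesterol-only groups. Hepatic and serum cholesterol and triglycerides were measured by enzymatic assays. Values are mean ± SE from duplicate assays, compared with the hypercholesterolemic group.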

[2] = system: DNA; assay: Binding affinity to calf thymus DNA assessed as melting temperature at pH 7.4 by thermal denaturation assay; assay type: nucleic-acid assay; conditions: Bos taurus
[3] = Binding affinity to AT(d(AT)10) oligonucleotide assessed as melting temperature at pH 7.4 by thermal denaturation assay
[4] = Binding affinity to GC(d(GC)7) oligonucleotide assessed as change in melting temperature by thermal denaturation assay
[5] = system: Rattus norvegicus; assay: Decrease in serum cholesterol level in hypercholesterolemic Wistar rat at 20 mg/kg, po for 1 week with diet; assay type: functional; method in brief: as §1
[6] = Binding affinity to GC(d(GC)7) oligonucleotide assessed as melting temperature at pH 7.4 by thermal denaturation assay
[7] = system: Rattus norvegicus; assay: Decrease in serum triglyceride level in hypercholesterolemic Wistar rat at 20 mg/kg, po for 1 week with diet; assay type: functional; method in brief: as §1
[8] = Binding affinity to AT(d(AT)10) oligonucleotide assessed as change in melting temperature by thermal denaturation assay
[9] = system: Rattus norvegicus; assay: Decrease in hepatic cholesterol level in hypercholesterolemic Wistar rat at 20 mg/kg, po for 1 week with diet; assay type: functional; method in brief: as §1
[10] = system: DNA; assay: Binding affinity to calf thymus DNA assessed as change in melting temperature by thermal denaturation assay; assay type: nucleic-acid assay; conditions: Bos taurus
[11] = system: Hepatocyte; assay: Cytotoxicity against rat primary hepatocytes after 24 hrs by MTT assay; assay type: cell-based
Method in brief: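 Hepatocytes were isolated from rat liver and cultured in DMEM with 10% FBS at 37 °C under 5% CO2/[…]. Cells were seeded at 1×10^5 cells/ml and exposed to analog at 1–1000 µM for 24 h. MTT was then added for 4 h, formazan was dissolved in DMSO, and A540 was read. Each dose was run in triplicate, and IC50 was derived from mean OD versus concentration curves.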

[12] = Binding affinity to GC(d(GC)7) oligonucleotide assessed as binding constant at DNA melting temperature at 12.5 uM
Method in brief: (§2)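 Binding constants came from absorbance at 260 nm versus temperature, 25 to 100 °C at 1 °C/min. Conditions were 20 mM sodium phosphate pH 7.4, 100 mM NaCl, 2.5 μM DNA (bp) and a saturating 12.5 μM analog.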

[13] = system: DNA; assay: Binding affinity to calf thymus DNA assessed as binding constant at DNA melting temperature at 12.5 uM; assay type: nucleic-acid assay; conditions: Bos taurus; method in brief: as §2

Structure (SMILES)	Tm [2] [°C]	Tm [3] [°C]	ΔTm [4] [°C]	Tm [6] [°C]	ΔTm [8] [°C]	ΔTm [10] [°C]	K [12] [×10⁶ /M]	K [13] [×10⁵ /M]	Activity [1] [mg/dL]	Activity [5] [mg/dL]	Activity [7] [mg/dL]	Activity [9] [mg/dL]	pIC50 [11]
FC(F)(F)c1ccc(/C=C/CSSC/C=C/c2ccc(C(F)(F)F)cc2)cc1	78	52	4	91	0	5	–	–	20.57	42.69	35.09	2.12	3.85
O=[N+]([O-])c1ccc(/C=C/CSSC/C=C/c2ccc([N+](=O)[O-])cc2)cc1	80	52	7	94	0	7	–	–	19.8	38.37	33.32	1.97	3.47
Clc1ccccc1/C=C/CSSC/C=C/c1ccccc1Cl	81	49	6	93	-3	8	6.9	4.03	19.28	37.29	32.87	1.87	3.37
CC[C@H](C)C(=O)O[C@H]1C[C@@H](C)C=C2C=C[C@H](C)[C@H](CC[C@@H]3C[C@@H](O)CC(=O)O3)[C@H]21 [LOVASTATIN]	–	–	–	–	–	–	–	–	17.35	36.21	31.98	1.6	–
C=CCS[S+]([O-])CC=C (configuration not stated) [ALLICIN]	–	–	–	–	–	–	–	–	20.34	42.69	36.86	2.15	–

Continued, in another order:

Tm [2] [°C]	Tm [3] [°C]	ΔTm [4] [°C]	Tm [6] [°C]	ΔTm [8] [°C]	ΔTm [10] [°C]	K [12] [×10⁶ /M]	K [13] [×10⁵ /M]	Structure (SMILES)	Activity [1] [mg/dL]	Activity [5] [mg/dL]	Activity [7] [mg/dL]	Activity [9] [mg/dL]	pIC50 [11]
80	52	5	92	0	7	–	–	Brc1ccccc1/C=C/CSSC/C=C/c1ccccc1Br	21.41	41.07	35.54	2.07	3.44
81	50	6	93	-2	8	–	–	Brc1ccc(/C=C/CSSC/C=C/c2ccc(Br)cc2Br)c(Br)c1	21.79	41.61	34.65	2.12	3.56
81	51	6	93	-1	8	–	–	Clc1ccc(/C=C/CSSC/C=C/c2ccc(Cl)cc2Cl)c(Cl)c1	20.61	42.15	34.65	2.04	3.46
79	51	5	92	-1	6	–	–	Fc1ccc(/C=C/CSSC/C=C/c2ccc(F)cc2)cc1	21.03	42.15	35.54	2.07	3.81
